# Source: publication PMC4293705 (ChemPlusChem, 2012)
# Where “and” joins values, the source holds several entries; their conditions need not be identical. Identical values can stand only once. Like-named read-outs stand apart in the source and are kept apart here. Marks after values point to notes of the source that are not given here.
# Experiments:
# HUVEC [1] = assay: Wound-healing assay, HUVEC migration; type: cell-based, human; settings: 16 h; for effect on HUVEC migration versus control: 10^−6 to 10^−5 M
# Method in brief: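 HUVECs (4 × 10^5/well) plated on 0.2 % gelatin; wound made after 24 h on the confluent layer. Cells then treated 16 h with test compound (10−5 to 10−6 M) in phenol-red-free M199 with 10 % FBS and photographed at 16 h. Genistein 30 μg mL−1 and EGF 50 ng mL−1 as references. At least three experiments; mean ± SEM; ANOVA/Student's test.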
# [2] = log D determination by micro-HPLC; type: physicochemical; settings: for log D: pH 7, n-octanol/phosphate buffer, HPLC
# [3] = system: human hepatocarcinoma HepaRG cells; assay: SDH activity; type: cell-based
# HUVEC [4] = assay: BrdU assay, HUVEC survival; type: cell-based, human; settings: 48 h; for effect on HUVEC survival: 10^−8 to 10^−5 M
# Method in brief: (§1)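 Survival version of the BrdU kit assay. HUVEC (2 × 10^4/well) in 1 % FBS; MDA-MB-231 (1.5 × 10^4/well) in 0 % FBS; triplicate wells. After 24 h serum-free phenol-red-free synchronisation, cells exposed 48 h to test compound at 10−8–10−5 M. BrdU (0.01 mM final) added, re-incubated 2–24 h, OD at 450 and 595 nm. Normalised to untreated controls after background subtraction.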
# [5] = type: physicochemical; settings: I = 0.1 M (KCl), T = 298 K, H2O/DMSO v/v 30:70; for Log β 1 1–3 (stability constant of Fe^III complex): 5a value by potentiometric and spectrophotometric titrations; for Log β 1 1–2 (stability constant of Fe^III complex): potentiometric and spectrophotometric titrations
# Method in brief: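 Performed in H2O/DMSO 30:70 v/v […], I = 0.1 (KCl), 25 °C under argon. Ligand at 10−4–10−5 M with EDTA-standardised FeCl3 at metal:ligand ratios 1:3, 1:2 and 1:1. Potentiometric and spectrophotometric titrations covered pH 1–13. For spectrophotometry, acidified FeIII–ligand solutions were titrated with KOH to pH 6.5, recording UV-visible spectra after each addition at 25.0 °C. pKw 17.16.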
# HUVEC [6] = assay: Matrigel assay, HUVEC capillary-tube formation; type: cell-based, human; settings: 16 h; for effect on HUVEC capillary tube formation versus control: 10^−6 to 10^−5 M
# Method in brief: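 Forty thousand HUVECs seeded on Matrigel in M199 with 10 % FBS containing test compound (10−5 to 10−6 M) and incubated 16 h. Capillary network length quantified by image analysis of micrographs. Untreated cells as control; genistein 30 μg mL−1 (inhibitor) and EGF 50 ng mL−1 (activator) as references. At least three separate experiments; mean ± SEM; ANOVA and Student's test.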
# MDA-MB-231 cells [7] = assay: BrdU assay, MDA-MB-231 cell proliferation; type: cell-based; settings: 48 h; for effect on MDA-MB-231 cell proliferation: 10^−8 to 10^−5 M
# Method in brief: (§2)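 HUVECs grown on 0.2 % gelatin in M199 with 20 % FBS and ECGS, passages 2–5. HUVEC seeded at 2 × 10^4 and MDA-MB-231 at 1.5 × 10^4 cells/well, in triplicate. Next day, G1-synchronised 24 h in serum-free phenol-red-free medium. Test compound (10−8–10−5 M) given in 10 % FBS for 48 h. BrdU (0.01 mM final) added for 2–24 h; OD read at 450/595 nm. Values background-subtracted and normalised to untreated controls.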
# HUVEC [8] = assay: BrdU assay, HUVEC proliferation; type: cell-based, human; settings: 48 h; for effect on HUVEC proliferation: 10^−8 to 10^−5 M
# Method in brief: as §2
# [9] = Protonation constants by potentiometric titration in H2O/DMSO; type: physicochemical; settings: for pKa: H2O/DMSO (v/v 30:70) solution
# Method in brief: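 Ligand (10−4–10−5 M, from DMSO solutions) titrated in H2O/DMSO 30:70 v/v at I = 0.1 (KCl), 25 °C, under argon. Automated titration with carbonate-free KOH standardised against potassium hydrogen phthalate. Read on a glass electrode with Ag/AgCl reference; 120–150 points per titration; pKw 17.16. Constants from nonlinear least-squares refinement of the potentiometric data.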
# MDA-MB-231 cells [10] = assay: BrdU assay, MDA-MB-231 cell survival; type: cell-based; settings: 48 h; for effect on MDA-MB-231 cell survival: 10^−8 to 10^−5 M
# Method in brief: as §1
# [11] = system: human hepatocarcinoma HepaRG cells; assay: Extracellular LDH leakage; type: cell-based; settings: 72 h; for % LDH/control with Fe^III 20 μM / % LDH/control without Fe^III: cell supernatant
# [12] = reported value; cited from earlier work
# [13] = reported in the literature; cited from earlier work
# [14] = read-out: SDH, IC50 without Fe^III, HepaRG cells, 72 h treatment, MTT assay
# [15] = I = 0.1 M (KCl), T = 298 K, H2O/DMSO v/v 30:70
SMILES,log D [2],"IC50 [3, 14] [µM]",Log β 1 2–6 (stability constant of Fe^III complex) [5],Log β 1 1–3 (stability constant of Fe^III complex) [5],"Log β 0 1–1 (overall protonation constant) [9, 15]","Log β 0 1–2 (overall protonation constant) [9, 15]","Log β 0 1–3 (overall protonation constant) [9, 15]","pKa1 [9, 15]","pKa2 [9, 15]","pKa3 [9, 15]",membrane diffusion / presence in intracellular medium after cell lysis (HepaRG cells),% LDH/control with Fe^III 20 μM ([11]; compound 10 μM) [%],% LDH/control without Fe^III ([11]; compound 10 μM),% LDH/control with Fe^III 20 μM ([11]; compound 100 μM) [%],% LDH/control without Fe^III ([11]; compound 100 μM) [%],effect on HUVEC migration versus control (HUVEC [1]),effect on HUVEC survival (HUVEC [4]),Log β 1 1–2 (stability constant of Fe^III complex) [5],effect on HUVEC capillary tube formation versus control (HUVEC [6]),effect on MDA-MB-231 cell proliferation (MDA-MB-231 cells [7]),further results
"O=C(CCOCCOc1c2cccc1Cc1cccc(c1O)Cc1cccc(c1O)Cc1cccc(c1O)C2)Nc1ccc(-n2nc(-c3ccccc3O)nc2-c2ccccc2O)cc1 [5a, 25-{1-[2-(2-{4-[3,5-Bis-(2-hydroxyphenyl)-1,2,4-triazol-1-yl]phenyl}carbamoylethoxy)ethoxy]}-26,27,28-trihydroxycalix[4]arene]",4.59 (±0.06),6 ± 1,−19.23(8),−1.74(1) ^[c],−6.67(2),−17.12(2),−29.63(2),6.67,10.45,12.51,found in the intracellular medium,67 ±6,105% and 105 ±11%,187 ±5,200 ±15,–,–,–,–,–,"reduction of HUVEC migration versus control (HUVEC [1]; 10^−5 M): 59%; reduction of HUVEC migration versus control (HUVEC [1]; 10^−6 M): 51%; concentrations at which the compound is cytostatic ([3]; HepaRG cells, 72 h, deduced from dose–effect curves): lower than 10 μM; SDH value relative to the control ([3]; compound 10 μM, HepaRG cells, 72 h): 6%; decrease of HUVEC survival versus control (HUVEC [4]; 10^−5 M): 65%; decrease of HUVEC survival versus control (HUVEC [4]; 10^−6 M): 56%; decrease of HUVEC survival versus control (HUVEC [4]; 10^−7 M): 28%; decrease of HUVEC ability to form capillary tubes versus control (HUVEC [6]; 10^−5 M): 48%; decrease of HUVEC ability to form capillary tubes versus control (HUVEC [6]; 10^−6 M): 42%; decrease of MDA-MB-231 cell proliferation versus control (MDA-MB-231 cells [7]; 10^−5 M): 73%; decrease of MDA-MB-231 cell proliferation versus control (MDA-MB-231 cells [7]; 10^−6 M): 62%; decrease of MDA-MB-231 cell proliferation versus control (MDA-MB-231 cells [7]; 10^−7 M): 33%; reduction of HUVEC proliferation versus control (HUVEC [8]; 10^−5 M): 74%; reduction of HUVEC proliferation versus control (HUVEC [8]; 10^−6 M): 51%; reduction of HUVEC proliferation versus control (HUVEC [8]; 10^−7 M): 46%; decrease of MDA-MB-231 survival versus control (MDA-MB-231 cells [10]; 10^−5 M): 58%; decrease of MDA-MB-231 survival versus control (MDA-MB-231 cells [10]; 10^−6 M): 51%; concentrations inducing a cytotoxic effect (membrane damage, LDH leakage) ([11]; deduced from dose–effect curves): higher than 10 μM"
"O=C(CCOCCOc1c2cccc1Cc1cccc(c1O)Cc1cccc(c1OCCOCCC(=O)Nc1ccc(-n3nc(-c4ccccc4O)nc3-c3ccccc3O)cc1)Cc1cccc(c1O)C2)Nc1ccc(-n2nc(-c3ccccc3O)nc2-c2ccccc2O)cc1 [5b, 25,27-Bis-{1-[2-(2-{4-[3,5-bis(2-hydroxyphenyl)-1,2,4-triazol-1-yl]-phenyl}carbamoylethoxy)ethoxy]}-26,28-dihydroxycalix[4]arene]",3.49 (±0.05),90 ± 7,–,−5.08(6),−9.88(3),−21.11(3),−33.21(3),9.88,11.23,12.10,found in the intracellular medium,91 ±11,76 ±4%,69 ±6,103 ±2,did not show any effect,did not show any effect,−2.35(8) ^[c],did not show any effect,did not show any effect,"reduction of the lipophilicity in comparison with 5a ([2]; from log D at pH 7): about 12 fold; effect on HUVEC proliferation (HUVEC [8]): did not show any effect; Log β 0 1–4 (overall protonation constant) [9, 15]: −46.38(6); Log β 0 1–5 (overall protonation constant) [9, 15]: −59.85(4); pKa4 [9, 15]: 13.17; pKa5 [9, 15]: 13.47; effect on MDA-MB-231 cell survival (MDA-MB-231 cells [10]): did not show any effect"
"O=C(O)c1ccc(-n2nc(-c3ccccc3O)nc2-c2ccccc2O)cc1 [ICL670, deferasirox, reference compound]",–,–,−20.35(8),−6.48(9),−5.56(5),−16.55(7),−29.53(7),–,–,–,–,80 ±5,87 ±7%,88 ±1,101 ±13,did not show any effect,did not show any effect,−1.06(9) ^[c],did not show any effect,did not show any effect,"IC50 ([3]; Homo sapiens, HepaRG, 72 h, read-out: SDH, IC50 with Fe^III 20 μM): 61 ± 7 µM; IC50 ([3]; Homo sapiens, HepaRG, 72 h, read-out: SDH, IC50 without Fe^III): 11 ± 4 µM; Log β 1 2–5 (stability constant of Fe^III complex) [5]: −13.72(9); log D [12]: −0.1; pFe [13]: 23.5; effect on HUVEC proliferation (HUVEC [8]): did not show any effect; pKa ([9]; pKa1, I = 0.1 M (KCl), T = 298 K, H2O/DMSO v/v 30:70): 5.56; pKa ([9]; pKa2, I = 0.1 M (KCl), T = 298 K, H2O/DMSO v/v 30:70): 11; pKa ([9]; pKa3, I = 0.1 M (KCl), T = 298 K, H2O/DMSO v/v 30:70): 13; effect on MDA-MB-231 cell survival (MDA-MB-231 cells [10]): did not show any effect"
"Oc1c2cccc1Cc1cccc(c1O)Cc1cccc(c1O)Cc1cccc(c1O)C2 [compound 6, calix[4]arene]",–,–,–,–,–,–,–,–,–,–,–,–,–,–,–,–,–,–,–,–,pKa (easily deprotonated site of the calix[4]arene core) ([9]; acid–base properties in solution): 4.6
